# Measured values reported in ChEMBL document CHEMBL4513216, “Probing the Open Global Health Chemical Diversity Library for Multistage-Active Starting Points for Next-Generation Antimalarials” (ACS Infect Dis, 2020).
# Test: Toxicity liver stage against HepG2, at 10uM
# Assay type: cell-based
# Parameters: test concentration 10 uM, cell line HepG2-A16-CD81EGFP
# Conditions: human, HepG2-A16-CD81EGFP cells; read-out: INHIBITION
# In short: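 Uninfected HepG2-A16-CD81EGFP cells, 3 × 10^3 per well, 1536-well, plated on prespotted compound at 10 μM final, parasite-free screening media added to match infected plates; puromycin 10 μM positive, DMSO 0.5% negative; run in parallel with 48 h PbLuc assay at 37 °C, 5% CO2; viability by CellTiter-Glo luminescence, normalized to controls.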
row,SMILES,cytotoxicity at 10 µM [%]
1,CN1C(=O)C2(NC(=O)c3ccccc3O2)c2ccccc21 (stereo unspecified),-7.65
2,Cc1cc(CN2CCC(CNS(=O)(=O)c3c(C)noc3C)CC2)c(C)o1,5.81
3,COc1cc(CN2CCC(COCc3ccccc3)CC2)cc(OC)c1,-3.38
4,O=C(CN1CCOCC1)Nc1ccc(C(F)(F)F)cc1Cl,4.72
5,Cc1nc(C#N)c(N2CCC(c3nc(-c4ccc(F)cc4)no3)CC2)o1,3.86
6,Cc1c(C(=O)O)cnn1-c1ccc(-c2nc(C3CC3)no2)cn1,0.88
7,Cc1c(C(=O)N2CCN(c3ccccn3)CC2)n(C)c2ccc(Cl)cc12,3.95
8,CN(c1ccccc1C(=O)O)S(=O)(=O)c1cccc2cccnc12,-0.996
9,Cc1nn(C)c2c(NCc3ccccn3)nc(C(C)C)nc12,-3.23
10,CCNS(=O)(=O)c1ccc2c(c1)c(=O)n(CC)c(=O)n2CC,10.4
11,CO[C@@H]1CC[C@@H](NS(=O)(=O)c2cn(C)nc2C)[C@H]1O,-3.11
12,CCCC(=O)Nc1cccc([C@H]2C[C@@H](NC(C)=O)CCO2)c1,5.09
13,COc1ccccc1C1CCCN1CC(=O)N1CCC(C(N)=O)CC1 (stereo unspecified),-24.8
14,Cc1nccn1CC(=O)N1CC(Cc2nccc3ccn(C)c23)C1,-23.4
15,CC(=O)N1CCN([C@@H]2CC[C@@H](NC(=O)c3cc(C)cs3)[C@H]2O)CC1,6.02
16,Cn1cc(C(=O)N2CCCC(c3cnccn3)C2)cn1 (stereo unspecified),-10.5
17,O=S(=O)(c1ccc(F)cc1)N1CCCC1c1cc[nH]n1 (stereo unspecified),-5.94
18,COCCC(=O)N1CCCC1c1nccnc1Nc1ncccn1 (stereo unspecified),-14.8
19,CN(C)CCN(C)C(=O)NC1CCC(Oc2ccccc2C#N)CC1 (stereo unspecified),-21.8
20,COc1ccc(-c2nc(CCNc3nnc(C)c(C)c3C#N)co2)cc1,-17.2
21,CN1CCOC(CNCc2nc(-c3cccnc3)no2)C1 (stereo unspecified),-5.3

row,SMILES,cytotoxicity at 10 µM [%]
1,O=C(NCC(O)c1ccsc1)c1sccc1OC(F)F (stereo unspecified),-16
2,CC(C)c1nnc2n1CCN(Cc1cc(Cl)c3c(c1)OCO3)C2,0.0723
3,Cn1nc2c(c1NC(=O)c1cccs1)CCC2,6.16
4,Cc1cc(F)c2c(c1)CCCN2S(=O)(=O)c1ncn(C)c1Cl,1.99
5,Cc1nc(CN2CCOC(c3ccc(Cl)cc3)C2)oc1C (stereo unspecified),-10.1
6,NC(=O)c1cnn2c1NCC(CNC1(c3ccccc3)CCC1)C2 (stereo unspecified),-8.84
7,CSc1ccc(NC(=O)Cn2cc(NC(C)=O)cn2)cc1,0.753
8,O=S(=O)(CC1CCCCO1)Nc1cnn(Cc2ccccc2)c1 (stereo unspecified),4.34
9,CN(C)S(=O)(=O)CCCN1CCc2c(ncn2C2CC2)C1,-10.5
10,Cc1cc(CN(Cc2ccccc2)C2CC2)on1,0.174
11,CC(C)(CNC(=O)C1CCCCN1S(C)(=O)=O)N1CCOCC1 (stereo unspecified),-7.15
12,CC(C)NC(=O)CS(=O)(=O)Cc1coc(-c2ccc(F)cc2)n1,-6.6
13,CC(C)COCCCNC(=O)c1cccnc1N1CCOCC1,-5.12
14,O=C(c1nc(=O)[nH][nH]1)N1CCCN(CC2CCCCC2)CC1,-12.9
15,Cc1nc(C2CCCN2C(=O)CN(C)Cc2ccccc2)no1 (stereo unspecified),-0.803
16,Cc1cnn(C2CN(CC(=O)N(C)Cc3ccc(C)o3)C2)c1,-15.9
17,Fc1cccc(Cl)c1CN1CCn2c(nnc2C2CC2)C1,8.7
18,CCOCC1CN(S(=O)(=O)c2ccccc2)Cc2nccn2C1 (stereo unspecified),-112
19,CC(=O)NCC(=O)N1CCN(C)c2ncccc2C1,-113
20,COC(=O)c1ccc2ccn(CC3CCCN(C)C3)c(=O)c2c1 (stereo unspecified),-16.1
21,CC(C)CN1C(=O)CC[C@H]2CN(C(=O)Cn3ccc(=O)cc3)CC[C@H]21,0.582

row,SMILES,cytotoxicity at 10 µM [%]
1,Cc1cc2nc(C(C)C)cc(NCCc3ccncc3)n2n1,-1.18
2,CC(c1ccon1)N(C)C(=O)C1CCN(C(=O)C2CC2)CC1 (stereo unspecified),-2.71
3,CC(C)N1CCC(CC(=O)NC(C(=O)O)c2ccc(F)cc2)CC1 (stereo unspecified),0.0453
4,COc1cccc(-c2n[nH]cc2-c2nc(CN3CCCC3)no2)c1,-23.2
5,COc1cc(C2CC(=O)Nc3c2nc2n3CCCC2)cc2c1OCO2 (stereo unspecified),-6.67
6,CCN1CCC(N2CCN(c3cc(-c4nc(C)no4)ccn3)CC2)CC1,-3.79
7,CCC(NC1CCN(S(C)(=O)=O)CC1)c1cccs1 (stereo unspecified),0.125
8,CN(C)CCO[C@H]1C[C@@H](O)C12CCN(c1cnccn1)CC2,3.79
9,CN1CCC(N2CC[C@@H]3[C@@H](CCC(=O)N3CCC3=CCCCC3)C2)CC1,-6.53
10,Cc1nnc(CCNC(=O)C(c2ccc(F)cc2)N(C)C)[nH]1 (stereo unspecified),-5.96
11,CCN(C)C(=O)c1ccc(N(C)Cc2cc(-c3cccnc3)no2)nc1,-7.21
12,CN(C)CCNC(=O)c1cc2n(n1)CCN(C(=O)c1ccco1)C2,2.52
13,Cc1nc(CN2CCC(NS(C)(=O)=O)CC2)co1,-12.4
14,CCC[C@@H]1CN(Cc2cnc(-c3cccs3)nc2)C[C@H]1C(=O)O,-22.9
15,OCCn1cc(CN2CCN(CCOc3cccc(F)c3)CC2)cn1,-10.9
16,Cc1nnc2n1CCN(Cc1ccc3c(c1)OCCO3)C2,-8.95
17,Cc1nc(C(=O)N2CCCC(c3cc(C(F)(F)F)[nH]n3)C2)c[nH]1 (stereo unspecified),-0.945
18,Cc1ccc(C(=O)NS(=O)(=O)c2ccccc2F)c(=O)[nH]1,-5.53
19,CC(C)c1nc2c(n1C)CCN(Cc1cccc(C(N)=O)c1)C2,-7.39
20,CC1CN(Cc2noc(C3CC3)n2)CCN1Cc1noc(C2CC2)n1 (stereo unspecified),-5.5
21,Cc1cccc(OCCC(=O)N2CCN(CC(=O)NC3CC3)CC2)c1C,2.22

row,SMILES,cytotoxicity at 10 µM [%]
1,CCOCc1cc(CNC2CCCc3c2cnn3CC)ccc1OC (stereo unspecified),-11.3
2,CC(=O)c1ccc(OCC(=O)NS(=O)(=O)c2ccc(C)s2)cc1,-8.9
3,CCc1ncc2c(n1)CN(CC(=O)Nc1nncs1)CC2,1.74
4,CCc1nc(C2CCCN2C(=O)c2ccc3c(c2)COC3)no1 (stereo unspecified),-14.4
5,COc1ccc(Br)c(C(=O)NC(CC(=O)O)c2cccs2)c1 (stereo unspecified),-3.48
6,Cc1nc(C)n(CC2CCCN2Cc2nc3ccccc3o2)n1 (stereo unspecified),-5.62
7,Cc1ncsc1C(=O)NC1CCN(Cc2cccc3c2OCCO3)CC1,-4.68
8,Cc1nc(C2CCCN(C(=O)c3cc(Cl)c[nH]3)C2)no1 (stereo unspecified),-8.29
9,CCn1cnnc1CNC(=O)CCC(=O)c1ccc2c(c1)OCCO2,-3.59
10,Cc1ccsc1CN(Cc1cccnc1)C1CC(C)(C)NC(C)(C)C1,-10.7
11,COC[C@@]12CCO[C@@H]1CCN(Cc1sccc1C)C2,-109
12,CC1CCN(c2cc(CCC3CCCN3)ncn2)CC1 (stereo unspecified),-14.6
13,Cc1ccc2c(c1)CCC2NCc1c(C)nn(C)c1N1CCOCC1 (stereo unspecified),-8.03
14,Cn1cc(C(=O)NCc2cncc3c2CCN(c2ccccn2)C3)cn1,-99.6
15,Cc1cnc(N2CCC3(CCN(Cc4csc(C)n4)C3=O)C2)nc1 (stereo unspecified),-102
16,CC(=O)N1CCCC2(C1)CN(c1nncs1)CCO2 (stereo unspecified),-102
17,CCN(C(=O)c1ccc2nnc(C3CCN(CCOC)C3)n2c1)C(C)C (stereo unspecified),-114
18,CCCn1nccc1NC(=O)CN1CCCC1c1c(C)nn(C)c1C (stereo unspecified),-2.7
